One molecule from ChEMBL document CHEMBL4425108, “A Selective and Slowly Reversible Inhibitor of l-Type Amino Acid Transporter 1 (LAT1) Potentiates Antiproliferative Drug Efficacy in Cancer Cells” (J Med Chem, 2016) can be followed below.

pIC50: −log10 of the molar value. Calls of active or inactive are those of the source. No cut-off for these calls is given here.

For orientation: inhibition means the change of the read-out against control, counted positive when it falls. By pIC50 is commonly meant the negative decadic logarithm of the IC50, by convention in mol/L. In general, fraction unbound refers to the share of the substance not bound to proteins or other matrix.

Series [1] concerns the target T1, Large neutral amino acids transporter small subunit 2 (Homo sapiens) (UniProt Q9UHI5).
T1 sequence (whole entry): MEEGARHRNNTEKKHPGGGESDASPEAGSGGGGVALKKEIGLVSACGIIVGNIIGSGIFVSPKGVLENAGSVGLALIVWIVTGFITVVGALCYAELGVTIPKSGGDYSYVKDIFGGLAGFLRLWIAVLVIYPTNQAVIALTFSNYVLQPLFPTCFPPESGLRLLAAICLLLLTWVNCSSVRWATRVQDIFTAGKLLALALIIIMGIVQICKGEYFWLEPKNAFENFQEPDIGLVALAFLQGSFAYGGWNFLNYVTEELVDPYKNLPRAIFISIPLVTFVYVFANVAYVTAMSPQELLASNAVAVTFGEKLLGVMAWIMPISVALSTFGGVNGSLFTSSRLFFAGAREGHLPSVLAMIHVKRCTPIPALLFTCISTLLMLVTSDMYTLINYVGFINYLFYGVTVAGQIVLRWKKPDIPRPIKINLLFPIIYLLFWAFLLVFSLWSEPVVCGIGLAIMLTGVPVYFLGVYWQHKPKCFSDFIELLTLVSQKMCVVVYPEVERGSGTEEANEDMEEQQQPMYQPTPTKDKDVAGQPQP
As to the kind of experiment: Competitive inhibition of [14C]-L-alanine uptake at LAT2 in human MCF7 cells at 50 to 1000 uM measured during 5 mins by liquid scintillation counting. In kind it is cell-based. The method in brief: (§1)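 MCF-7 cells were seeded at 1 × 10^5 cells/well and used one day later. Cells were washed and pre-incubated 10 min at 37 °C in HEPES-buffered HBSS (choline chloride, pH 7.4). Uptake of 10.0 µM [14C]-L-alanine ran 5 min at 37 °C with test agent (1–1000 µM) or DMSO blank. Cells were then given three ice-cold washes, lysed in 0.1 M NaOH and counted by liquid scintillation; n=3.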

A further series has as its system MCF7. As to the kind of experiment: Antiproliferative activity against human MCF7 cells assessed as reduction in cell viability measured after 72 hrs by resazurin dye-based fluorimetric analysis. In kind it is functional. The method in brief: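 MCF-7 cells were seeded at 2 × 10^4 cells/well on collagen-coated plates and treated one day later. Agents were given alone or combined (25 or 100 µM with 100 µM partner drug) in growth medium for 3 days. Viability was read daily by resazurin fluorescence (ex 560/em 590 nm) and expressed relative to untreated controls.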
In general terms: Resazurin is reduced to fluorescent resorufin, in cell work by metabolically active cells.

Series [2] deals with T2, Large neutral amino acids transporter small subunit 1 (Homo sapiens, UniProt Q01650). Description: Binding affinity to LAT1 in human MCF7 cells at 100 uM after 30 mins by HPLC analysis. It counts as cell-based. Put shortly:
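MCF-7 cells given 25-400 µM compound in pre-warmed HBSS (pH 7.4) at 37 °C for 30 min, washed three times with ice-cold HBSS, lysed in 0.1 M NaOH. Lysate quantified by HPLC-UV against a standard curve spiked into cell lysate. Amount normalised to protein (Bio-Rad assay, nmol/mg protein). n=3.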

Series [3] has as its target T1, Large neutral amino acids transporter small subunit 2 (Homo sapiens). As to the kind of experiment: Competitive inhibition of [14C]-L-alanine uptake at LAT2 in human MCF7 cells at 100 uM preincubated for 10 mins followed by addition of substrate measured during 5 mins by liquid scintillation counting. It counts as cell-based. Put shortly: as §1
A short description of series [4]: Fraction unbound in mouse heart at 23 umol/kg, ip administered as bolus by LC-MS analysis. In kind it is ADME, organism-based. Put shortly:
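Unbound fraction was measured by equilibrium dialysis at 100 µM in mouse plasma and in brain, liver, kidney, heart and prostate homogenates.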

The target of series [5] is T2, Large neutral amino acids transporter small subunit 1. Description: Drug uptake in human MCF7 cells assessed as LAT1 mediated drug transport per mg of protein at 100 uM measured 5 mins after warm wash by HPLC analysis. It counts as ADME, cell-based. The settings on record: mcf7, 5 min. Put shortly: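 MCF-7 monolayers were incubated with 100 µM compound in HBSS at 37 °C for 5 or 30 min. Cells got three washes with ice-cold or warm (37 °C) HBSS; in the warm 30 min arm they were washed after 5 min and again after 30 min. Lysates (0.1 M NaOH) were quantified by HPLC-UV against a spiked lysate standard curve and normalised to protein (Bio-Rad assay).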

Series [6] has the same target. Description: Inhibition of LAT1 in human MCF7 cells assessed as potentiation of cisplatin-induced antiproliferative activity by measuring reduction in cell viability at 100 uM measured after 24 hrs by resazurin dye-based fluorimetric analysis. The method in brief:
(§2)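 MCF-7 cells seeded 2 × 10^4/well on collagen-coated plates, treated one day later in growth medium with inhibitor (25 or 100 µM) plus bestatin or cisplatin (100 µM) for up to 3 days. Viability read daily by resazurin fluorescence (ex 560/em 590 nm). Viability is treated relative to untreated control. Mean ± SD, n=3.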

Series [7] can be described thus: Unbound AUC (0 to 480 mins) in mouse plasma at 23 umol/kg, ip administered as bolus by LC-MS analysis. In kind it is ADME, organism-based. The settings on record: in vivo. Put shortly:
(§3)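 Male mice (25 ± 5 g) dosed i.p. as a bolus at 23 µmol/kg in DMSO/hydroxypropyl-β-cyclodextrin/saline vehicle, sampled at time points 10–480 min; plasma and tissue homogenates (1:3 water) analysed by LC-MS. […] Mean ± SEM.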

Series [8] in a line: Terminal half life in mouse kidney at 23 umol/kg, ip administered as bolus by LC-MS analysis. It counts as ADME, organism-based. The settings on record: read-out: beta t1/2. Put shortly: (§4)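 Male adult mice (25 ± 5 g) given a single i.p. bolus at 23 µmol/kg. The dosing solution was 1.36 mM in 10% (v/v) DMSO, 20% (w/v) hydroxypropyl-β-cyclodextrin and 0.9% NaCl. Animals were decapitated at seven time points from 10 to 480 min. Plasma and tissues were acetonitrile-precipitated with repaglinide internal standard and analysed by LC-MS. Parameters were derived from concentration–time data, mean ± SEM (n=3).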

Series [9] is described as follows: Cmax in mouse prostate at 23 umol/kg, ip administered as bolus by LC-MS analysis. In kind it is ADME, organism-based, Prostate gland. More on the design: dose 23 umol/kg, route intraperitoneal. The conditions noted are these: in vivo. Put shortly:
as §4

Series [10] has as its target T2, Large neutral amino acids transporter small subunit 1. As to the kind of experiment: Competitive inhibition of [14C]-L-leucine uptake at LAT1 in human MCF7 cells preincubated for 5 mins followed by addition of substrate measured during 5 mins by liquid scintillation counting. It counts as cell-based.
A short description of series [11]: Metabolic stability in mouse liver S9 fraction at 37 degreeC in presence of NADPH regenerating system measured after 2 hrs by HPLC analysis. It counts as ADME, subcellular. The conditions noted are these: s9, 2 h.
Series [12] is described as follows: fCmax in mouse kidney at 23 umol/kg, ip administered as bolus by LC-MS analysis. In kind it is ADME, organism-based. The settings on record: in vivo. Put shortly: as §3
Series [13] is described as follows: Cmax in mouse plasma at 23 umol/kg, ip administered as bolus by LC-MS analysis. In kind it is ADME, organism-based. More on the design: dose 23 umol/kg, route intraperitoneal. Put shortly: as §4
The target of series [14] is Large neutral amino acids transporter small subunit 1 (Mus musculus, UniProt Q9Z127). Description: Ratio of Kin for L-leucine to Kin for test compound for LAT1-mediated drug uptake in mouse brain. In kind it is ADME, tissue-based. The settings on record: in vivo. The method in brief:
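In situ brain perfusion in anaesthetised adult male mice (ketamine/xylazine i.p.) via right common carotid at 2.5 mL/min, 37 °C. Perfusate was 0.157 µM [14C]-L-leucine for 30 s or 100 µM test compound for 60 s, then 2 s drug-free buffer at 4 °C. Kin = Qtot/(Cpf × T). Mean ± SD, n=3-4.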

Series [15] deals with T2, Large neutral amino acids transporter small subunit 1. As to the kind of experiment: Inhibition of LAT1 in human MCF7 cells assessed as potentiation of cisplatin-induced antiproliferative activity by measuring reduction in cell viability at 25 uM measured after 72 hrs by resazurin dye-based fluorimetric analysis. The method in brief: as §2

T2 sequence (Q01650 whole entry): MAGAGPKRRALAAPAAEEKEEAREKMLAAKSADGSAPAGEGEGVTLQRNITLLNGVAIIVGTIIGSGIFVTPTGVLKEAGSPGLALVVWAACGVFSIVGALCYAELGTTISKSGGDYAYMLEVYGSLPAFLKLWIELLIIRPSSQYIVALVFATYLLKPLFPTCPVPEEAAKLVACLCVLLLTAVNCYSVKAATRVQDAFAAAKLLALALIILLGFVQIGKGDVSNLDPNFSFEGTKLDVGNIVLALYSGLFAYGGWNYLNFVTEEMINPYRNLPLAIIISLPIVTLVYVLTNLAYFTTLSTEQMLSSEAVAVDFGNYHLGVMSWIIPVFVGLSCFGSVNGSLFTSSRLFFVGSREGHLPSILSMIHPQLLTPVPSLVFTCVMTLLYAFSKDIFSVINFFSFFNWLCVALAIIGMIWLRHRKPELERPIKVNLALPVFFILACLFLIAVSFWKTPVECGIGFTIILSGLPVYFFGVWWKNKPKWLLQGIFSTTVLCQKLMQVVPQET
Chain of Large neutral amino acids transporter small subunit 1 (Mus musculus, UniProt Q9Z127) (Q9Z127 whole entry, the tested form may be a part): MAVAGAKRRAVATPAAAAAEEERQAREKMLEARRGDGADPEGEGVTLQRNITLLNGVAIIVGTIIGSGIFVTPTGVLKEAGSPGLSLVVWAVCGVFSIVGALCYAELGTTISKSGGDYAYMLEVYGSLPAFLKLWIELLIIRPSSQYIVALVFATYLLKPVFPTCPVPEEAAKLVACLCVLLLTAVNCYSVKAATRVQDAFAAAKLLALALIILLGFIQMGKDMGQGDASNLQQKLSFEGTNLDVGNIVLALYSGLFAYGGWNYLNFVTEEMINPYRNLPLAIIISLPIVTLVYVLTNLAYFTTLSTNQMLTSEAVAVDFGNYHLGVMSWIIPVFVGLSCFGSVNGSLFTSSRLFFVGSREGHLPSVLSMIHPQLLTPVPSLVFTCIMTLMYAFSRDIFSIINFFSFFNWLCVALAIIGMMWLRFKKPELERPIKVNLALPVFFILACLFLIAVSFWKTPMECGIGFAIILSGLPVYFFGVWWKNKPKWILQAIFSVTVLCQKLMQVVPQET

With `CNC(=O)COc1ccc(-c2c(C#N)c(NC(=O)c3cccc(C[C@H](N)C(=O)O)c3)n3c(nc4ccccc43)c2C#N)cc1`, the inhibition entry in series [1] was “inactive”. The Activity entry is “Dose-dependent effect” in the series on MCF7, 65% in series [6] and 49.7% in [15]. Further, the pIC50 was 3.91 with MCF7 (MCF7, 72 h) and 4.74 in [10]. Moreover, the result in series [2] was Active. The inhibition was 3.93% in series [3] and “Dose-dependent effect” in series [10]. The molecule further returned a fraction unbound in [4] of 0.0162. The Drug uptake in series [5] worked out at 1.43 nmol/mg. The same molecule showed a fAUC in series [7] of 7.8 nmol/min/mL. The half-life in series [8] is 41.8 min. Besides, the figures for the Cmax in [9] and in series [13] were 24.1 nmol/g and 19.5 µM, respectively. Moreover, in series [11], the Stability result is given as “Stable”. Moreover, in series [12], the fCmax worked out at 0.37 nmol/g. The Ratio in [14] stood at 156.
